Assay results reported in ChEMBL document CHEMBL1147710, “Synthesis of (2E)-3-{2-[(substituted benzyl)oxy]phenyl}acrylaldehydes as novel anti-inflammatory agents” (Bioorg Med Chem Lett, 2006).

Assays:
Neutrophil [1] = assay: Inhibition of PMA-induced superoxide formation in Sprague-Dawley rat neutrophil at 10 uM; type: functional
Procedure, shortened: (§1)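 Superoxide generation by rat (Sprague Dawley) neutrophils stimulated with PMA at 3 nM. Test range 1–30 µM. Readout is superoxide formed in nmol/10⁶ cells/30 min, with percent inhibition versus control. N = 3.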

Neutrophil [2] = assay: Formation of PMA-induced superoxide in Sprague-Dawley rat neutrophil at 10 uM per 10^6 cells after 30 min; type: functional; procedure, shortened: as §1
Neutrophil [3] = assay: Formation of PMA-induced superoxide in Sprague-Dawley rat neutrophil at 30 uM per 10^6 cells after 30 min; type: functional; procedure, shortened: as §1
Neutrophil [4] = assay: Inhibition of PMA-induced superoxide formation in Sprague-Dawley rat neutrophil at 30 uM; type: functional; procedure, shortened: as §1
Neutrophil [5] = assay: Formation of fMLP-induced superoxide in Sprague-Dawley rat neutrophil at 3 uM per 10^6 cells after 30 min; type: functional
Procedure, shortened: (§2)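 Rat (Sprague Dawley) neutrophils were stimulated with fMLP (0.3 µM) plus cytochalasin B (5 µg/mL). Superoxide formed was reported as nmol/10⁶ cells/30 min and percent inhibition versus control. IC50 was derived from the […] concentration series. N = 3.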

Neutrophil [6] = assay: Formation of fMLP-induced superoxide in Sprague-Dawley rat neutrophil at 10 uM per 10^6 cells after 30 min; type: functional; procedure, shortened: as §2
Neutrophil [7] = assay: Formation of fMLP-induced superoxide in Sprague-Dawley rat neutrophil at 30 uM per 10^6 cells after 30 min; type: functional; procedure, shortened: as §2
Neutrophil [8] = assay: Inhibition of fMLP-induced superoxide formation in Sprague-Dawley rat neutrophil at 3 uM; type: functional; procedure, shortened: as §2
Neutrophil [9] = assay: Inhibition of fMLP-induced superoxide formation in Sprague-Dawley rat neutrophil at 10 uM; type: functional; procedure, shortened: as §2
Neutrophil [10] = assay: Inhibition of fMLP-induced superoxide formation in Sprague-Dawley rat neutrophil at 30 uM; type: functional; procedure, shortened: as §2
Neutrophil [11] = assay: Inhibition of fMLP-induced superoxide formation in Sprague-Dawley rat neutrophil; type: functional, cell-based; procedure, shortened: as §2
Neutrophil [12] = assay: Formation of fMLP-induced superoxide in Sprague-Dawley rat neutrophil at 1 uM per 10^6 cells after 30 min; type: functional; procedure, shortened: as §2
Neutrophil [13] = assay: Inhibition of fMLP-induced superoxide formation in Sprague-Dawley rat neutrophil at 1 uM; type: functional; procedure, shortened: as §2

| SMILES | inhibition at 10 µM (Neutrophil [1]) | Activity (Neutrophil [2]) | Activity (Neutrophil [3]) | inhibition at 30 µM (Neutrophil [4]) | Activity (Neutrophil [5]) | Activity (Neutrophil [6]) | Activity (Neutrophil [7]) | inhibition at 3 µM (Neutrophil [8]) | inhibition at 10 µM (Neutrophil [9]) | inhibition at 30 µM (Neutrophil [10]) | IC50 (Neutrophil [11]) | Activity (Neutrophil [12]) | inhibition at 1 µM (Neutrophil [13]) |
| --- | --- | --- | --- | --- | --- | --- | --- | --- | --- | --- | --- | --- | --- |
| O=C/C=C/c1ccccc1OCc1ccc(Cl)cc1 | -23.9% | 9.41 nmol | 9.26 nmol | -22% | 2.23 nmol | 1.05 nmol | 0.37 nmol | 22.4% | 63.1% | 86.9% | 7.4 µM | – | – |
| O=C/C=C/c1ccccc1OCc1ccccc1Cl | -30.1% | 9.86 nmol | 8.39 nmol | -10.9% | 1.69 nmol | 0.82 nmol | 0.29 nmol | 40.1% | 71.4% | 89.7% | 4.4 µM | – | – |
| COc1ccc(OCc2ccccc2)c(/C=C/C=O)c1 | -24% | 9.42 nmol | 9.19 nmol | -20.9% | 1.37 nmol | 0.53 nmol | – | 52.2% | 81.2% | – | 2.6 µM | 2.09 nmol | 26.7% |
| COc1ccc(OCc2cccc(Cl)c2)c(/C=C/C=O)c1 | -35.7% | 10.3 nmol | 9.96 nmol | -31.2% | 1.82 nmol | 0.67 nmol | – | 36.8% | 77.7% | – | 4.2 µM | 2.54 nmol | 11.4% |
| COc1ccc(OCc2ccc(Cl)cc2)c(/C=C/C=N/O)c1 | -124% | 11.9 nmol | 12.1 nmol | -132% | – | 2.53 nmol | 2.41 nmol | – | 27.9% | 31.6% | – | – | – |
| COc1ccc(COc2ccccc2/C=C/C=O)cc1 | -24.5% | 9.45 nmol | 9.28 nmol | -22.2% | 1.58 nmol | 0.81 nmol | 0.33 nmol | 44.6% | 71.3% | 88.2% | 3.8 µM | – | – |
| O=C/C=C/c1ccccc1OCc1c(Cl)cccc1Cl | -50.6% | 11.4 nmol | 12 nmol | -59.2% | – | 1.71 nmol | 1.54 nmol | – | 40.3% | 46.8% | – | – | – |
| COc1ccc(OCc2ccc(Cl)cc2)c(/C=C/C=O)c1 | -23.3% | 9.39 nmol | 9.55 nmol | -25.5% | – | 2.1 nmol | 1.9 nmol | – | 27.1% | 33.4% | – | – | – |
| Cc1ccc(COc2ccccc2/C=C/C=O)cc1 | -13.2% | 8.53 nmol | 9.51 nmol | -25.8% | 2.24 nmol | 1.57 nmol | 0.78 nmol | 21.9% | 45.1% | 73.2% | 11 µM | – | – |
| O=C/C=C/c1ccccc1OCc1cccc(Cl)c1Cl | 11.2% | 6.72 nmol | 6.29 nmol | 17.3% | – | 2.39 nmol | 1.75 nmol | – | 17.4% | 39.9% | – | – | – |
| COc1ccc(OCc2ccccc2)c(/C=C/C=N/O)c1 | 7.6% | 4.97 nmol | 6.9 nmol | -29.4% | 2.03 nmol | 1.05 nmol | 0.48 nmol | 41.9% | 70% | 86% | 4.3 µM | – | – |
| O=C/C=C/c1ccccc1OCc1ccc(Cl)cc1Cl | -22.7% | 9.29 nmol | 9.84 nmol | -29.8% | – | 2.16 nmol | 1.76 nmol | – | 24.4% | 39.9% | – | – | – |
| O=C/C=C/c1ccccc1OCc1cccc(F)c1 | -6.2% | 8.07 nmol | 9.38 nmol | -23.7% | 1.7 nmol | 0.76 nmol | 0.46 nmol | 40.3% | 73% | 83.9% | 4.5 µM | – | – |
| COc1ccc(OCc2ccccc2Cl)c(/C=C/C=N/O)c1 | 1.5% | 5.27 nmol | 7.62 nmol | -44.4% | 2.45 nmol | 2.09 nmol | 0.78 nmol | 29.5% | 40.4% | 77.7% | 9.5 µM | – | – |
| O=C/C=C/c1ccccc1OCc1ccccc1 | -13.5% | 8.61 nmol | 9.39 nmol | -23.6% | 1.96 nmol | 1.05 nmol | 0.48 nmol | 31.8% | 63.7% | 83.2% | 6.4 µM | – | – |
| COc1ccc(OCc2ccccc2Cl)c(/C=C/C=O)c1 | -17.5% | 8.94 nmol | 9.63 nmol | -26.9% | – | 1.89 nmol | 1.69 nmol | – | 34.3% | 40.9% | – | – | – |
| O=C/C=C/c1ccccc1OCc1cccc(Cl)c1 | -30.1% | 9.85 nmol | 9.06 nmol | -18.7% | 2 nmol | 0.99 nmol | 0.34 nmol | 31.2% | 65.7% | 88% | 5.9 µM | – | – |
| O=C/C=C/c1ccccc1OCc1ccccc1F | -24.1% | 9.45 nmol | 9.82 nmol | -29.4% | 1.48 nmol | 0.72 nmol | 0.35 nmol | 47.5% | 75.1% | 87.6% | 3.3 µM | – | – |
